Experiments:
SNB-19 = experiment: Antitumor activity against human SNB19 cells; format: functional
Outline: (§1)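 Tested in the NCI in vitro disease-oriented human tumor cell screen. The endpoints are IC50 (molar concentration giving 50% growth inhibition), TGI (total growth inhibition) and LC50 (50% net cell death). The maximal concentration tested was 100 μM. Subpanel values are means of several individual cell lines.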

COLO 205 = experiment: Antitumor activity against human COLO 205 cells; format: functional; outline: as §1
RPMI-8226 = experiment: Antitumor activity against human RPMI8226 cells; format: functional; outline: as §1
OVCAR-5 = experiment: Antitumor activity against human OVCAR5 cells; format: functional; outline: as §1
DU-145 = experiment: Antitumor activity against human DU145 cells; format: functional; outline: as §1
SF-539 = experiment: Antitumor activity against human SF539 cells; format: functional; outline: as §1
UACC-62 = experiment: Antitumor activity against human UACC62 cells; format: functional
Outline: (§2)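 NCI in vitro disease-oriented tumour cell line screen. Read-outs are IC50 (molar concentration giving 50% growth inhibition), TGI (molar concentration giving total inhibition of net growth) and LC50 (molar concentration giving 50% net cell death). The maximal concentration tested was 100 μM.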

CAKI-1 = experiment: Antitumor activity against human CAKI1 cells; format: functional; outline: as §1
NCI [1] = experiment: Antitumor activity against human NCI colon cancer cell line panel; format: functional, cell-based; outline: as §1
MDA-MB-435 = experiment: Antitumor activity against human MDA-MB-435 cells; format: functional; outline: as §1
NCI [2] = experiment: Antitumor activity against human NCI CNS cancer cell line panel; format: functional, cell-based; outline: as §1
NCI [3] = experiment: Antitumor activity against human NCI leukemia cell line panel; format: functional, cell-based; outline: as §1
A549 = experiment: Antitumor activity against human A549 cells; format: functional; outline: as §1
SW-620 = experiment: Antitumor activity against human SW620 cells; format: functional; outline: as §2
SK-MEL-28 = experiment: Antitumor activity against human SK-MEL-28 cells; format: functional; outline: as §1
SNB-75 = experiment: Antitumor activity against human SNB75 cells; format: functional; outline: as §2
NCI [4] = experiment: Antitumor activity against human NCI renal cancer cell line panel; format: functional, cell-based; outline: as §1
OVCAR-3 = experiment: Antitumor activity against human OVCAR-3 cells; format: functional; outline: as §1
SF-268 = experiment: Antitumor activity against human SF268 cells; format: functional; outline: as §1
BT-549 = experiment: Antitumor activity against human BT549 cells; format: functional; outline: as §1
HOP-92 = experiment: Antitumor activity against human HOP92 cells; format: functional; outline: as §1
IGROV-1 = experiment: Antitumor activity against human IGROV1 cells; format: functional; outline: as §1
NCI [5] = experiment: Antitumor activity against human NCI breast cancer cell line panel; format: functional, cell-based; outline: as §1
[6] = Antitumor activity against human LOX IMV1 cells; format: functional, cell-based; outline: as §1
SK-MEL-2 = experiment: Antitumor activity against human SK-MEL-2 cells; format: functional; outline: as §1
OVCAR-4 = experiment: Antitumor activity against human OVCAR4 cells; format: functional; outline: as §1
EKVX = experiment: Antitumor activity against human EKVX cells; format: functional; outline: as §1
NCI-H460 = experiment: Antitumor activity against human NCI-H460 cells; format: functional; outline: as §1
HCT-116 = experiment: Antitumor activity against human HCT116 cells; format: functional; outline: as §1
Hs-578T = experiment: Antitumor activity against human HS578T cells; format: functional; outline: as §1
MCF7 = experiment: Antitumor activity against human MCF7 cells; format: functional; outline: as §1
786-0 = experiment: Antitumor activity against human 786-0 cells; format: functional; outline: as §1
NCI-H322M = experiment: Antitumor activity against human NCI-H322M cells; format: functional; outline: as §1
NCI-H23 = experiment: Antitumor activity against human NCI-H23 cells; format: functional; outline: as §1
SK-OV-3 = experiment: Antitumor activity against human SKOV3 cells; format: functional; outline: as §1
TK-10 = experiment: Antitumor activity against human TK10 cells; format: functional; outline: as §2
SF-295 = experiment: Antitumor activity against human SF295 cells; format: functional; outline: as §1
[7] = tested on: Non-small cell lung cancer cell line; experiment: Antitumor activity against human NCI non-small cell lung cancer cell line panel; format: functional, cell-based; outline: as §1
[8] = Half life of hydrolysis in deuterated phosphate buffer at pD 7.8; details: deuterated phosphate buffer, pH 7.8
U-251 = experiment: Antitumor activity against human U251 cells; format: functional; outline: as §2
MDA-MB-231 = experiment: Antitumor activity against human MDA-MB-231 cells; format: functional; outline: as §1
[9] = read-out: Log LC50 (the source's name) (converted)

`CN(/N=N/c1nc(OCc2ccccc2)c2nc[nH]c2n1)C(=O)N(C)/N=N/c1nc(OCc2ccccc2)c2nc[nH]c2n1` gave a GI50 (SNB-19) greater than 100 µM, an LC50 (SNB-19) greater than 100 µM and a TGI (SNB-19; read-out: Log TGI (converted)) greater than 100 µM. It also gave a GI50 (COLO 205) of 37.2 µM, a CC50 (COLO 205; [9]) greater than 100 µM and a TGI (COLO 205; read-out: Log TGI (converted)) greater than 100 µM. For the same molecule, the GI50 (RPMI-8226) was 38 µM, the CC50 (RPMI-8226; [9]) was greater than 100 µM and the TGI (RPMI-8226; read-out: Log TGI (converted)) was greater than 100 µM. The GI50 (OVCAR-5) was 63.1 µM, the CC50 (OVCAR-5; [9]) was greater than 100 µM and the TGI (OVCAR-5; read-out: Log TGI (converted)) was greater than 100 µM. For the same molecule, the GI50 (DU-145) was 38.9 µM, the CC50 (DU-145; [9]) was greater than 100 µM and the TGI (DU-145; read-out: Log TGI (converted)) was greater than 100 µM. For the same molecule, the GI50 (SF-539) was 38 µM, the CC50 (SF-539; [9]) was greater than 100 µM and the TGI (SF-539; read-out: Log TGI (converted)) was greater than 100 µM. The GI50 (UACC-62) was 30.9 µM, the CC50 (UACC-62; [9]) was greater than 100 µM and the TGI (UACC-62; read-out: Log TGI (converted)) was greater than 100 µM. The GI50 (CAKI-1) was 17 µM, the CC50 (CAKI-1; [9]) was greater than 100 µM and the TGI (CAKI-1; read-out: Log TGI (converted)) was 63.1 µM. The IC50 (NCI [1]) was 45 µM, the TGI (NCI [1]) was greater than 100 µM and the GI50 (MDA-MB-435) was 49 µM. The CC50 (MDA-MB-435; [9]) was greater than 100 µM, the TGI (MDA-MB-435; read-out: Log TGI (converted)) was greater than 100 µM and the IC50 (NCI [2]) was 55 µM. The TGI (NCI [2]) was greater than 100 µM, the IC50 (NCI [3]) was 55 µM and the TGI (NCI [3]) was greater than 100 µM. It also gave a CC50 (NCI [3]; read-out: LC50 (the source's name)) greater than 100 µM, a CC50 (A549; [9]) greater than 100 µM and a TGI (A549; read-out: Log TGI (converted)) greater than 100 µM. For the same molecule, the GI50 (SW-620) was 72.4 µM, the CC50 (SW-620; [9]) was greater than 100 µM and the TGI (SW-620; read-out: Log TGI (converted)) was greater than 100 µM. It also gave a GI50 (SK-MEL-28) greater than 100 µM, a CC50 (SK-MEL-28; [9]) greater than 100 µM and a TGI (SK-MEL-28; read-out: Log TGI (converted)) greater than 100 µM. The GI50 (SNB-75) was greater than 100 µM, the CC50 (SNB-75; [9]) was greater than 100 µM and the TGI (SNB-75; read-out: Log TGI (converted)) was greater than 100 µM. For the same molecule, the IC50 (NCI [4]) was 36 µM, the TGI (NCI [4]) was 87 µM and the GI50 (OVCAR-3) was 34.7 µM. It also gave an LC50 (OVCAR-3) greater than 100 µM, a TGI (OVCAR-3; read-out: Log TGI (converted)) greater than 100 µM and a GI50 (SF-268) of 47.9 µM. For the same molecule, the CC50 (SF-268; [9]) was greater than 100 µM, the TGI (SF-268; read-out: Log TGI (converted)) was greater than 100 µM and the GI50 (BT-549) was 36.3 µM. The CC50 (BT-549; [9]) was greater than 100 µM, the TGI (BT-549; read-out: Log TGI (converted)) was greater than 100 µM and the GI50 (HOP-92) was 30.2 µM. The CC50 (HOP-92; [9]) was greater than 100 µM, the TGI (HOP-92; read-out: Log TGI (converted)) was greater than 100 µM and the GI50 (IGROV-1) was 34.7 µM. The CC50 (IGROV-1; [9]) was greater than 100 µM, the TGI (IGROV-1; read-out: Log TGI (converted)) was greater than 100 µM and the IC50 (NCI [5]) was 39 µM. It also gave a TGI (NCI [5]) greater than 100 µM, a GI50 [6] of 37.2 µM and a CC50 [6, 9] greater than 100 µM. For the same molecule, the TGI ([6]; read-out: Log TGI (converted)) was greater than 100 µM, the GI50 (SK-MEL-2) was 64.6 µM and the CC50 (SK-MEL-2; [9]) was greater than 100 µM. For the same molecule, the TGI (SK-MEL-2; read-out: Log TGI (converted)) was greater than 100 µM, the GI50 (OVCAR-4) was greater than 100 µM and the CC50 (OVCAR-4; [9]) was greater than 100 µM. It also gave a TGI (OVCAR-4; read-out: Log TGI (converted)) greater than 100 µM, a GI50 (EKVX) of 38 µM and a CC50 (EKVX; [9]) greater than 100 µM. The TGI (EKVX; read-out: Log TGI (converted)) was greater than 100 µM, the GI50 (NCI-H460) was 26.3 µM and the CC50 (NCI-H460; [9]) was greater than 100 µM. For the same molecule, the TGI (NCI-H460; read-out: Log TGI (converted)) was greater than 100 µM, the GI50 (HCT-116) was 35.5 µM and the CC50 (HCT-116; [9]) was greater than 100 µM. The TGI (HCT-116; read-out: Log TGI (converted)) was greater than 100 µM, the pKP (Hs-578T) was greater than 4 and the GI50 (Hs-578T; Homo sapiens, Hs-578T) was 25.1 µM. The CC50 (Hs-578T; Homo sapiens, Hs-578T, read-out: Log LC50 (the source's name) (converted)) was greater than 100 µM, the TGI (Hs-578T; Homo sapiens, Hs-578T, read-out: Log TGI (converted)) was 85.1 µM and the GI50 (MCF7) was 42.7 µM. It also gave a CC50 (MCF7; [9]) greater than 100 µM, a TGI (MCF7; read-out: Log TGI (converted)) greater than 100 µM and a GI50 (786-0) of 60.3 µM. It also gave an LC50 (concentration giving 50% net cell death) (786-0) greater than 100 µM, a TGI (786-0; read-out: Log TGI (converted)) greater than 100 µM and a GI50 (NCI-H322M) of 41.7 µM. The CC50 (NCI-H322M; [9]) was greater than 100 µM, the TGI (NCI-H322M; read-out: Log TGI (converted)) was greater than 100 µM and the GI50 (NCI-H23) was 34.7 µM. For the same molecule, the LC50 (50% net cell kill) (NCI-H23) was greater than 100 µM, the TGI (NCI-H23; read-out: Log TGI (converted)) was greater than 100 µM and the GI50 (SK-OV-3) was 41.7 µM. The CC50 (SK-OV-3; [9]) was greater than 100 µM, the TGI (SK-OV-3; read-out: Log TGI (converted)) was greater than 100 µM and the GI50 (TK-10) was 26.9 µM. The CC50 (TK-10; [9]) was greater than 100 µM, the TGI (TK-10; read-out: Log TGI (converted)) was greater than 100 µM and the GI50 (SF-295) was 32.4 µM. It also gave a CC50 (SF-295; [9]) greater than 100 µM, a TGI (SF-295; read-out: Log TGI (converted)) greater than 100 µM and an IC50 [7] of 42 µM. The TGI [7] was greater than 100 µM, the half-life [8] was 7.17 h and the GI50 (U-251) was 50.1 µM. The CC50 (U-251; [9]) was greater than 100 µM, the TGI (U-251; read-out: Log TGI (converted)) was greater than 100 µM and the GI50 (MDA-MB-231) was 40.7 µM. For the same molecule, the CC50 (MDA-MB-231; [9]) was greater than 100 µM and the TGI (MDA-MB-231; read-out: Log TGI (converted)) was greater than 100 µM.
